CHRM4 PAM: human M4 muscarinic receptor positive allosteric modulators, primary screen, CHO-K1 cells, Fluo-8 calcium fluorescence; CHO-K1 hM4/Gqi5, ACh EC20; 0% = ACh EC20, 100% = maximal ACh; activation, % at 3 µM; 360,000 tested, 0.4% active;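 active = activation above its plate's cutoff, the mean activation of sample wells plus 3 SD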
Target sequence (P08173 whole entry, looked up): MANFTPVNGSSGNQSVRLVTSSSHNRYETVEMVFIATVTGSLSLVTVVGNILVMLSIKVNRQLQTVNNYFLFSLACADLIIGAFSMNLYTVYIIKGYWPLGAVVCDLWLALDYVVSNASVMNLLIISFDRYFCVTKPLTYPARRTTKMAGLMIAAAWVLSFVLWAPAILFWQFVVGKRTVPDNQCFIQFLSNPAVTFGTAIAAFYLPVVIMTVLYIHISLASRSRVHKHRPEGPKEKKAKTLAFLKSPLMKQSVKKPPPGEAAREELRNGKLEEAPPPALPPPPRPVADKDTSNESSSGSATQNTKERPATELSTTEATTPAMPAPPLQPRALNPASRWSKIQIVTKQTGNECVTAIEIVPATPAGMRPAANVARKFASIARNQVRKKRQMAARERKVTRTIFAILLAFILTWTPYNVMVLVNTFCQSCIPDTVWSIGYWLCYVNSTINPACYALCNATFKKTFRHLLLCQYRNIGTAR
M5 PAM: human M5 muscarinic receptor positive allosteric modulators, primary screen, CHO-K1 cells, Fluo-8 calcium fluorescence; Muscarinic acetylcholine receptor M5 (Homo sapiens), P08912; 360,000 tested, 0.3% active; CHO-K1 hM5, ACh EC20 PAM; 0% = ACh EC20, 100% = ACh EC100; activation, % at 3 µM;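 active = activation above the run cutoff, the mean activation of all test compounds plus 3 SD, cut at about 18% in these data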
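Probe or stimulus: acetylcholine, EC20 level; Assay system: human M5 receptor in CHO-K1 cells; Schedule: compound preincubation 140 s before EC20 acetylcholine addition; Technique: intracellular calcium via Fluo-8 fluorescence; Dosing: single-point, 3 µM nominal; Read-out basis: percent activation from peak-over-basal fluorescence ratio, scaled EC20-to-EC100 acetylcholine; Repeats: one well per compound, no replicates.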
M5 ag: human M5 muscarinic receptor agonists, primary screen, CHO-K1 cells, Fluo-8 calcium fluorescence | AID 624037, 2012 | Muscarinic acetylcholine receptor M5 (Homo sapiens), P08912 | 360,000 tested, 0.19% active | CHO-K1 hM5 cells; 0% DMSO wells, 100% maximal acetylcholine response | activation, % at 3 µM;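 active = activation above the run's mean over test compounds plus 3 SD, cut at about 23% in these data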;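 also: signal is peak over basal fluorescence ratio across the kinetic read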
CHRM4 antagonist: human M4 muscarinic receptor antagonists, primary screen, CHO cells, Fluo-8 calcium fluorescence. CHO-hM4 cells, ACh EC80. inhibition, % at 3 µM. 360,000 tested, 0.73% active;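 active = inhibition above its plate's cutoff, the mean inhibition of sample wells plus 3 SD, cut at about 27% in these data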
CHRM5 antagonist: human M5 muscarinic receptor antagonists, primary screen, CHO cells, Fluo-8 calcium fluorescence. Muscarinic acetylcholine receptor M5 (Homo sapiens), P08912. CHO-hM5 cells, ACh EC80. inhibition, % at 3 µM. 360,000 tested, 0.59% active;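 active = inhibition above a per-plate cutoff, the mean of that plate's test compounds plus 3 SD, cut at about 27% in these data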
M4 ag: human M4 muscarinic receptor agonists, primary screen, CHO-K1 cells, Fluo-8 calcium fluorescence; 360,000 tested, 0.14% active; Muscarinic acetylcholine receptor M4 (Homo sapiens), P08173; activation, % at 3 µM; CHO-K1 hM4/Gqi5; vehicle 0%, full acetylcholine response 100%;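 active = activation above the run mean over all test wells plus 3 SD, cut at about 32% in these data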;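 also: peak over basal fluorescence ratio per well then scaled between controls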
Numbers stand for hits; 0 = inactive. The list is not random: actives were taken first. Their share in the collection is about 1.9%.

SMILES	CHRM4 PAM	M5 PAM	M5 ag	CHRM4 antagonist	CHRM5 antagonist	M4 ag
Cc1cc(N2CCCC2)ccc1NC(=O)CN1C(=O)NC2(CCCCC2)C1=O	0	0	0	0	0	0
CCOc1ccc(CCNC(=O)COC(=O)Cn2nc(C)c([N+](=O)[O-])c2C)cc1OCC	0	0	0	0	0	0
N#CC1=C(SCC(=O)NC23CC4CC(CC(C4)C2)C3)NC(=O)C(C#N)C12CCCCC2 (stereo unspecified)	0	0	0	0	29	0
O=C(c1cccc(Cl)c1)N1CCCC(C(=O)N2CCCCCC2)C1 (stereo unspecified)	0	0	0	0	0	0
O=C(Nc1ccccc1C(=O)N/N=C/c1ccco1)c1ccc(F)cc1	36	0	0	0	0	0
CN1CCC(C2(O)c3ccccc3CSc3sccc32)CC1 (stereo unspecified)	0	0	0	0	0	0
CCOC(=O)CS(=O)(=O)CC(=O)Nc1ccc([N+](=O)[O-])cc1OC	0	20	0	0	0	0
Cc1ccccc1OCCn1cnc2c(N)ncnc21	16.5	0	0	0	0	0
CCCc1cc(=O)[nH]c(SCC(=O)NC2(C#N)CCCCC2)n1	23	0	0	0	0	0
Cc1ccc(C)c(S(=O)(=O)N(C)C2(C)CCS(=O)(=O)C2)c1 (stereo unspecified)	0	0	0	0	0	0
CSc1ccc(/C=N/NC(=O)CN2CCN(Cc3ccccc3Cl)CC2)cc1	0	0	0	0	0	0
O=[N+]([O-])c1ccc(S(=O)(=O)CC2CSc3nc4ccccc4n32)cc1 (stereo unspecified)	33	0	0	0	0	0
Cc1ccc(CCNC(=O)CCn2ccc3cc(S(=O)(=O)N4CCCC4)ccc32)cc1	0	0	0	0	0	0
Nc1cc(N)cc(-c2nc3ccccc3[nH]2)c1	0	0	0	26	0	0
COc1cccc(/C=C/C(=O)OCC(=O)c2c[nH]c3ccccc23)c1	0	0	0	0	0	0
Cc1ccc(C(=O)CSc2nc3cc(S(=O)(=O)N4CCOCC4)ccc3o2)cc1	0	19.4	0	0	0	0
Cc1ccccc1CNC(=O)c1ccccc1NS(C)(=O)=O	0	19.0	0	0	0	0
Cc1ccc(C)c(Nc2nn3c(=O)c4ccc(C(=O)NCc5cccnc5)cc4nc3s2)c1	0	0	0	31	0	0
CCOC(=O)c1ccc(NC(=O)CN2C(=O)NC3(CCCCCCC3)C2=O)cc1	0	0	0	0	0	0
CC1=CC(C)(C)N(C(=O)CNC2CCCCC2)c2cc(C)ccc21	0	0	0	47	40	0
Cc1ccc(NC(=O)CCC(=O)NNC(=O)COc2ccc([N+](=O)[O-])cc2)cc1C	18	0	0	0	0	0
Cc1ccc(S(=O)(=O)N2CCC(c3nc4c(nnn4Cc4ccccc4)c(=O)[nH]3)CC2)cc1	0	0	0	75	0	0
COc1ccc(C(=O)NC(=S)NNC(=O)c2ccccc2O)cc1	0	0	0	0	0	0
CCOc1ccc(Nc2cc(C)nc3c(C)cccc23)cc1	0	20	0	0	0	0
CCCOC(=O)c1ccc(Oc2coc3c(CN(CC)CC)c(O)ccc3c2=O)cc1	0	0	0	93.3	0	0
SMILES	CHRM4 PAM	M5 PAM	M5 ag	CHRM4 antagonist	CHRM5 antagonist	M4 ag
COc1ccc(C(=O)NCc2ccccc2CN2CCCC2)cc1S(=O)(=O)Nc1ccc(C)cc1	0	0	0	0	0	0
Cc1sc2ncnc(NC3CCN(Cc4ccccc4)CC3)c2c1C	0	0	0	0	29.3	0
CCCCC(CC)C(=O)Nc1cc(=O)[nH]c2nc3ccccc3n12 (stereo unspecified)	0	0	0	0	0	0
COc1ccc(NC(=O)/C(C#N)=C/C=C/c2ccco2)cc1	0	24	0	0	0	0
c1ccc(Nc2nc(-c3ccccn3)cs2)cc1	0	0	0	0	0	0
CC(Oc1ccc(Cl)cc1)C(=O)N1CCN(C(=O)c2ccco2)CC1 (stereo unspecified)	0	0	0	0	0	0
O=C(CSCc1ccc(C(=O)O)cc1)Nc1ccccc1	0	0	0	0	0	0
CCOC(=O)N1CCC(N2CCCC(C(=O)c3cc(C)c(OC)c(C)c3)C2)CC1 (stereo unspecified)	0	0	0	0	36	0
COc1ccc(Cn2nnnc2C(CC(C)C)N2CCC(C(N)=O)CC2)cc1 (stereo unspecified)	0	21.4	0	0	0	0
CC(=O)Nc1ccccc1OCC(=O)c1cc(C)n(Cc2cccs2)c1C	0	0	0	0	29.7	0
CCN(C(=O)COC(=O)/C=C/c1cccc([N+](=O)[O-])c1)c1c(N)n(Cc2ccccc2)c(=O)[nH]c1=O	0	0	0	0	0	0
COc1ccc2c(c1)OC[C@H]1[C@H]2N2C(=O)c3ccc(C)cc3NC(=O)[C@@]2(C)[C@H]1c1ccccc1	0	0	0	0	0	0
Fc1ccc(/C=C2\CCCC3=C2Nc2ncnn2C3c2ccc(F)cc2)cc1 (stereo unspecified)	0	0	0	28	0	0
C=CCN1C(=O)C2(OCCCO2)c2cc(CCCC)ccc21	0	0	0	0	0	0
Cc1ccc(S(=O)(=O)c2nnn3c2nc(NC2CCN(Cc4ccccc4)CC2)c2ccccc23)cc1C	0	0	0	43	0	0
COC(=O)CC1C(=O)NCCN1C(=O)c1oc2c(C)c(C)ccc2c1C (stereo unspecified)	0	0	0	0	0	0
COC(=O)CC1(C(=O)OC)Oc2ccccc2C(=O)N1c1ccc(F)cc1F (stereo unspecified)	0	0	0	0	0	0
NC(=S)NNc1ccnc2cc(Cl)ccc12	0	0	0	0	0	0
CC(=O)Nc1ccc(NC(=O)CSc2ncc(C(=O)Nc3ccc(F)cc3)c(=O)n2C)cc1	18	0	0	0	0	0
NC(=O)CSc1nc(O)cc(=O)n1-c1ccccc1	16.8	0	0	0	0	0
CN(C)CCCC1(O)c2ccccc2CCc2ccccc21	0	0	0	0	0	0
Cc1ccc(CNCC(O)(c2ccccc2)c2ccc(Cl)cc2)cc1 (stereo unspecified)	0	0	0	0	0	0
Cc1cccc2sc(NC(=O)C3CCN(S(=O)(=O)c4cc([N+](=O)[O-])ccc4Cl)CC3)nc12	0	0	0	29	0	0
CC1(C)O[C@@H]2[C@H](O1)[C@@H](COS(=O)(=O)O)O[C@H]2n1cc(Br)c(=O)[nH]c1=O	25.1	0	0	0	0	0

Screens (PubChem)
